Assay outcomes (PubChem BioAssay)
Compounds with a hit are over-represented: about 3.5% of the library has one in this group of screens.
MrgX1 PAM – human MrgX1 positive allosteric modulation, primary screen | B-score at 10 µM | MrgX1-HEK293, Fluo-4 calcium flux, FDSS; active compounds read high | Q96LB2 | 310,000 tested, 0.63% active;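 active = plate-corrected calcium response at least 3 library SD above typical, normal starting fluorescence, not activating the receptor alone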;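 note: compound read alongside a low EC10 to EC30 dose of BAM8-22 agonist; peak minus trough fluorescence over baseline measured at the second addition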
Target sequence (Q96LB2 whole entry, looked up): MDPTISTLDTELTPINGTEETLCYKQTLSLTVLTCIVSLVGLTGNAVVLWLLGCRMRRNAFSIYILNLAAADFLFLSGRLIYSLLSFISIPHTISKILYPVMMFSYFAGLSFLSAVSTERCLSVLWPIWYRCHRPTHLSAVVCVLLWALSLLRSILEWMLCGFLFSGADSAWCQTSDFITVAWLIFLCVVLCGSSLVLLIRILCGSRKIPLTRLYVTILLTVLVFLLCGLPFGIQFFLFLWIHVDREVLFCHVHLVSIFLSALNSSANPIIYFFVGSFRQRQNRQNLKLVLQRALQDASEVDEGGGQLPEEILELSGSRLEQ
MrgX1 ag – agonists of human MrgX1 receptor; MrgX1-HEK293 cells, Fluo-4 calcium fluorescence, agonist mode; active compounds read high; B-score at 10 µM; 310,000 tested, 0.44% active; AID 588627;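 active = calcium response B-score plate-corrected fluorescence ratio at least 3 library SD, with starting fluorescence B-score inside 5 SD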
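Test system: HEK293 cells stably expressing human MrgX1 receptor; amount: 15,000 cells per well; doses: compound delivered in addition one of three; times: overnight plating before 1 h dye loading; detection: Fluo-4 NW calcium-flux fluorescence, kinetic read; read-out basis: B-scored fluorescence response ratio; controls: positive and negative controls per plate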
RGS4 inh – inhibitors of human RGS4. HEK293 M3R/RGS4 inducible, Fluo-4 calcium flux; active compounds read high; triggered by carbachol at its EC20. B-score at 10 µM. 310,000 tested, 0.45% active;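 active = B-score, a plate-corrected calcium signal, over three deviations above library mean, with baseline fluorescence within five deviations of library mean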;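 note: RGS4 expression induced by doxycycline in cells with stable M3 receptor; B-score is computed from the integrated fluorescence ratio over baseline after carbachol; higher B-score means a larger calcium signal and so more RGS4 inhibition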
Target sequence (P49798 whole entry, looked up): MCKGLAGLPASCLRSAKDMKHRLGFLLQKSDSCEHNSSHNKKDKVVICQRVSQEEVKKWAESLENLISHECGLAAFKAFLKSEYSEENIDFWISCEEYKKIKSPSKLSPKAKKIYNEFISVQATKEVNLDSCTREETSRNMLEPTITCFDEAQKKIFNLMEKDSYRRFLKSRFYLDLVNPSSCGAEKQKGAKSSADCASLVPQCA
MrgX1 antagonist – antagonists of human MrgX1 receptor. Q96LB2. MRGX1-HEK293 calcium flux, Fluo-4, BAM8-22 antagonism; active compounds read low. B-score at 10 µM. 310,000 tested, 1.3% active. AID 588676;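 active = calcium-response B-score plate-corrected more than 3 library SD below zero, starting fluorescence within 5 deviations, no agonist response on first addition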;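 note: peak minus trough fluorescence over baseline after final BAM8-22 challenge near maximal dose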
RGS4 pot – potentiators or activators of RGS4; HEK293 M3R/inducible RGS4, carbachol calcium flux Fluo4; active compounds read low; B-score at 10 µM; 310,000 tested, 0.92% active; AID 463111;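 active = B-score of the integrated calcium signal more than 4 SD below the library mean, with starting fluorescence not abnormally high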;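 note: negative B-score means reduced calcium response which marks RGS4 activation or potentiation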
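System: HEK293 FlpIn-TREx cells, stable M3R, doxycycline-inducible RGS4. Timing: overnight RGS4 induction, 30 min dye load 37 °C, 20 min compound RT. Also added: carbachol, ECmax concentration. Measured by: Fluo4 fluorescence kinetic imaging of calcium. Evaluation: integrated calcium ratio converted to B score.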
MrgX1 antag conf – confirmation of human MrgX1 receptor antagonists. shares compounds with MrgX1 antagonist. MrgX1-HEK293, BAM8-22 calcium flux, Fluo-4; active compounds read low. remaining BAM8-22 calcium response % of control (active compounds read low), % at 10 µM. 2,300 tested, 19% active. AID 602420;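 active = remaining agonist calcium response no higher than 100% minus 3 SD of agonist-only control wells, with starting fluorescence near control levels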;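 note: agonist BAM8-22 given at a near maximal EC90 to ECmax level; peak minus minimum fluorescence divided by baseline after agonist addition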
HEK293 Ca flux – MrgX1 antagonist counter-screen hit in parental HEK293 cells. shares compounds with MrgX1 antagonist. AID 624111. Fluo-4 calcium fluorescence, FDSS. 4,000 tested, 2% active. fluorescence ratio F(max-min)/F0 at 10 µM;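 active = duplicate-averaged calcium fluorescence ratio at least three times the standard deviation of buffer wells, a nonspecific response in parental cells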
HEK293 Ca counter – MrgX1 allosteric activator counter-screen hit in parental HEK293 cells | shares compounds with MrgX1 antagonist | parental HEK293 calcium flux, Fluo-4 fluorescence ratio; active compounds read high | fluorescence ratio F(max-min)/F0 at 10 µM | 4,000 tested, 0.4% active | AID 624114;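 active = calcium fluorescence ratio, averaged over duplicates, at least 3 SD of the buffer-well ratio, meaning a nonspecific response in receptor-free cells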;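 note: untransfected parental HEK293 lacking MrgX1 used as counterscreen for MrgX1 allosteric activators; fluorescence change taken during the second addition on a kinetic imager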
HEK293 Ca cntr2 – MrgX1 activator counter-screen hit in parental HEK293 cells | shares compounds with MrgX1 antagonist | 4,000 tested, 8.7% active | fluorescence ratio F(max-min)/F0 at 10 µM | Fluo-4 calcium fluorescence (FDSS); active compounds read high | AID 624115;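 active = calcium fluorescence ratio at least three times the spread of buffer wells, meaning a non-specific response in parental cells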
An asterisk follows results filed as active; i = inactive; . = no result shown; ! = not confirmed by another sample.

SMILES	MrgX1 PAM	MrgX1 ag	RGS4 inh	MrgX1 antagonist	RGS4 pot	MrgX1 antag conf	HEK293 Ca flux	HEK293 Ca counter	HEK293 Ca cntr2
O=C(Nc1cccc(C(=O)N2CCCCCC2)c1)c1ccco1	i	i	i	-4.7*	i	i	i	i	i
CC(=O)Nc1ccc(S(=O)(=O)Nc2cc(-c3ccccc3)nn2C)cc1	i	i	i	i	i	.	.	.	.
CCOC(=O)c1ccc(-c2c(C(=O)OCC)oc3cc(O)c(CC)cc3c2=O)o1	i	i	i	-4.8*	i	80.3%*	i	i	i
COc1ccc(CCNc2cc(=O)[nH]c(N)n2)cc1	i	i	i	-6.79*	i	i	i	i	i
CCN1CCc2c(sc(NC(=O)c3cc4ccccc4cc3OC)c2C(N)=O)C1	i	i	i	i	i	.	.	.	.
COc1ccc(C2N(c3ccccc3)C(=S)N3CCCN23)cc1 (stereo not drawn)	i	i	i	i	i	.	.	.	.
Cn1c(=O)cc(SCC(=O)N2CCN(c3ccccn3)CC2)c2ccccc21	i	i	i	i	i	.	.	.	.
CCOc1ccc(/C=C2\SC(=S)N(CCC(=O)Nc3cccc(C(=O)O)c3)C2=O)cc1	i	i	i	i	i	.	.	.	.
CCOc1cc(C(=O)Nn2cnnc2)cc(OCC)c1OCC	i	i	i	-4.58*	i	i	i	i	i
Cc1csc2nc(CSc3ccc(Cl)cc3)cn12	i	i	i	i	i	.	.	.	.
COc1ccccc1OCCn1cc(/C=N/NC(N)=S)c2ccccc21	i	i	i	i	i	.	.	.	.
CCCCNC(=O)N1CCOCCOCCN(C(=O)NCCCC)CCOCC1	i	i	i	-4.62*	i	i	i	i	i
CC(=O)Nc1ccc(S(=O)(=O)Nc2nc3nc(-c4ccccc4)cc(-c4ccccc4)n3n2)cc1	i	i	i	-6.38*	i	81.4%*	i	i	i
N#CC(C#N)=C1C=CC=CN1/C(=C\c1ccco1)C(=O)c1ccccc1	i	i	.	i	.	.	.	.	.
OCCC#Cc1c(-c2ccsc2)sc2ccccc12	i	i	i	i	i	.	.	.	.
COc1cccc(NC(=O)C2CCCN2C(=O)Nc2cccc(F)c2)c1 (stereo not drawn)	i	i	i	-4.92*	i	i	i	i	i
Cc1cc(Br)ccc1OCC(=O)NC1CCCC1	i	i	i	i	i	.	.	.	.
COc1ccc(-c2noc(CN(C(=O)c3cccs3)C(C)C)n2)cc1	i	i	i	-4.83*	i	i	i	i	i
CC(C)c1ccc(O)c(NC(=O)c2cncc(Br)c2)c1	i	i	i	-7.8*	i	i	i	i	i
COc1ccc(S(=O)(=O)NC(N)=NCCc2ccc(OC)c(OC)c2)cc1	i	i	i	-7.38*	i	i	i	i	i
